Test results from ChEMBL document CHEMBL2321806 (J Med Chem, 2013).
Active and inactive are the calls of the source. The calls are words filed in the database; no cut-off is given here.

Legend:
[1] = molecular target: T1, Matrilysin (Homo sapiens) (UniProt P09237); experiment: (§1) Inhibition of MMP7 (unknown origin)-mediated omniMMP degradation
T1 sequence (whole entry): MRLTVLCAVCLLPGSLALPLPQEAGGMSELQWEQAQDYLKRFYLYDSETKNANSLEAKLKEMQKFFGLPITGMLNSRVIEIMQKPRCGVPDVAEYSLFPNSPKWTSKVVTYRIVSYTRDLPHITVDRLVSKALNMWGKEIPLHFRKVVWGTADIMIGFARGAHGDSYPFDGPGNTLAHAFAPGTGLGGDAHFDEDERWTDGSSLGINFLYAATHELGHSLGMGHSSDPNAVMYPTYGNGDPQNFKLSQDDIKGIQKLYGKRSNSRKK
Procedure, shortened: (§2)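 Each protease (NEP, ECE1, ACE, MMP-2, MMP-7) was tested against the shared fluorogenic peptide substrate OmniMMP, with inhibitor concentrations up to 10 μM. IC50 values were taken from the dose-response data.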

Insulin-degrading enzyme [2] = molecular target: T2, Insulin-degrading enzyme (Homo sapiens, UniProt P14735); experiment: Inhibition of human recombinant IDE-mediated insulin degradation; conditions: read-out: Ki(app)
Procedure, shortened: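 Insulin (2 nM) breakdown by recombinant human IDE in 50 mM HEPES pH 7.4, 100 mM NaCl, 10 mM MgCl₂, 0.05% BSA at 22 °C.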

Insulin-degrading enzyme [3] = molecular target: T2, Insulin-degrading enzyme; experiment: Inhibition of human recombinant IDE-mediated fluorescein-Abeta-(1-40)-Lys-biotin degradation; conditions: read-out: Ki(app)
Procedure, shortened: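 Aβ (200 nM) degradation by recombinant human IDE at 22 °C in HEPES pH 7.4 buffer with 100 mM NaCl, 10 mM MgCl₂, 0.05% BSA.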

Insulin-degrading enzyme [4] = molecular target: T2, Insulin-degrading enzyme; experiment: Inhibition of human recombinant IDE-mediated FRET1 degradation; conditions: read-out: Ki(app)
Insulin-degrading enzyme [5] = molecular target: T2, Insulin-degrading enzyme; experiment: Selectivity ratio of apparent Ki for human recombinant IDE-mediated insulin degradation to apparent Ki for human recombinant IDE-mediated FRET1 degradation
Matrilysin = molecular target: T3, Matrilysin (Homo sapiens, UniProt P09237); experiment: as §1; procedure, shortened: as §2
T3 sequence (P09237 whole entry): T1 sequence (whole entry)

[6] = molecular target: 72 kDa type IV collagenase (Homo sapiens) (UniProt P08253); experiment: Inhibition of MMP2 (unknown origin)-mediated omniMMP degradation up to 10 uM; procedure, shortened: as §2
[7] = molecular target: T1, Matrilysin (Homo sapiens); experiment: Inhibition of MMP7 (unknown origin)-mediated omniMMP degradation up to 10 uM; procedure, shortened: as §2
[8] = molecular target: Angiotensin-converting enzyme (Homo sapiens) (UniProt P12821); experiment: Inhibition of ACE (unknown origin)-mediated omniMMP degradation up to 10 uM; procedure, shortened: as §2
[9] = molecular target: Neprilysin (Homo sapiens) (UniProt P08473); experiment: Inhibition of NEP (unknown origin)-mediated omniMMP degradation up to 10 uM; procedure, shortened: as §2
[10] = molecular target: T4, Endothelin-converting enzyme 1 (Homo sapiens) (UniProt P42892); experiment: Inhibition of ECE1 (unknown origin)-mediated omniMMP degradation up to 10 uM; procedure, shortened: as §2
T4 sequence (whole entry): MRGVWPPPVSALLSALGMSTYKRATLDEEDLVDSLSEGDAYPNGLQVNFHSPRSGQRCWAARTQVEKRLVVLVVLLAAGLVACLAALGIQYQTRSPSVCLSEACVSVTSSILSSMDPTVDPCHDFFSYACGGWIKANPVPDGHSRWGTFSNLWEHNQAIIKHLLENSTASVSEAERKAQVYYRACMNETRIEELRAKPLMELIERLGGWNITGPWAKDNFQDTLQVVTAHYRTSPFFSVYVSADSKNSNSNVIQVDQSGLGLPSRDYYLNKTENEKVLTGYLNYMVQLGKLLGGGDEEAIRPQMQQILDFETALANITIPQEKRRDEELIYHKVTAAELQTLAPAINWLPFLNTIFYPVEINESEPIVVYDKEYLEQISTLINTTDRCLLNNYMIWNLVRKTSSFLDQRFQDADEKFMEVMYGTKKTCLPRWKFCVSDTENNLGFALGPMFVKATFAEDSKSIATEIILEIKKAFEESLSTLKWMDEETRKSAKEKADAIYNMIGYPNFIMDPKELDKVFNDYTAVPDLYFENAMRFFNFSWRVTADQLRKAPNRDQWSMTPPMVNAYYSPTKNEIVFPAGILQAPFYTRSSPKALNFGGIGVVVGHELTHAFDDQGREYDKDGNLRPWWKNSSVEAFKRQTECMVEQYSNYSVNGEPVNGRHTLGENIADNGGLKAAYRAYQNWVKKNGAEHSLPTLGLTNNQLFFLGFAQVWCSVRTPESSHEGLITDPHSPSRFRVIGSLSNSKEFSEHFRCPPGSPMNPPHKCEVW

T2 sequence (P14735 whole entry): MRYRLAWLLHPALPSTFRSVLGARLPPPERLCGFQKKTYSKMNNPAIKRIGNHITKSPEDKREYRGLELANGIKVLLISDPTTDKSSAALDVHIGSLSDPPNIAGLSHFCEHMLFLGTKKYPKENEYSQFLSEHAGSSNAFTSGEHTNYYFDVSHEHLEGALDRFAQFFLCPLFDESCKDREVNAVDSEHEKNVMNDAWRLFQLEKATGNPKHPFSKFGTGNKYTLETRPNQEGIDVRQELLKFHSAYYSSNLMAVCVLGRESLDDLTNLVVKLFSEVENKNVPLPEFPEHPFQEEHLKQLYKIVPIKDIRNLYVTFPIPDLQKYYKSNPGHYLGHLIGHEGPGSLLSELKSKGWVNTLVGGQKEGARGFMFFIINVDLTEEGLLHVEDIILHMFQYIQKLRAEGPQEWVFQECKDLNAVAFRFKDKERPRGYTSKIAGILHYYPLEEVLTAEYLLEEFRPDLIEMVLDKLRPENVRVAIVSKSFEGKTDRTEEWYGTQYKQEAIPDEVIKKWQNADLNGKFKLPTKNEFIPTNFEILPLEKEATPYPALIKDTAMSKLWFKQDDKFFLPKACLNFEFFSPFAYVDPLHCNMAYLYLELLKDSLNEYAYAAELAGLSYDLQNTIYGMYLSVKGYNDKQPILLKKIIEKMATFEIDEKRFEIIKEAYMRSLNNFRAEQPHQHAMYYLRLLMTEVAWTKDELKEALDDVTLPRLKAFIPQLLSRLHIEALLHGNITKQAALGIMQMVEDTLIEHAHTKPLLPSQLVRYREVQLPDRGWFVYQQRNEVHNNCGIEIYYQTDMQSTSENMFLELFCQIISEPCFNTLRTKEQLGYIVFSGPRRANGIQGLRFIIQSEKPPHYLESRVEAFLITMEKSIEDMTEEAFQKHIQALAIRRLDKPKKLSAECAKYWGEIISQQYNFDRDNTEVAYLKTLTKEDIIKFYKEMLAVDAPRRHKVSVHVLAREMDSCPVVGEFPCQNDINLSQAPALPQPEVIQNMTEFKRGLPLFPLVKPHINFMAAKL
Chain of Neprilysin (Homo sapiens) (P08473 whole entry): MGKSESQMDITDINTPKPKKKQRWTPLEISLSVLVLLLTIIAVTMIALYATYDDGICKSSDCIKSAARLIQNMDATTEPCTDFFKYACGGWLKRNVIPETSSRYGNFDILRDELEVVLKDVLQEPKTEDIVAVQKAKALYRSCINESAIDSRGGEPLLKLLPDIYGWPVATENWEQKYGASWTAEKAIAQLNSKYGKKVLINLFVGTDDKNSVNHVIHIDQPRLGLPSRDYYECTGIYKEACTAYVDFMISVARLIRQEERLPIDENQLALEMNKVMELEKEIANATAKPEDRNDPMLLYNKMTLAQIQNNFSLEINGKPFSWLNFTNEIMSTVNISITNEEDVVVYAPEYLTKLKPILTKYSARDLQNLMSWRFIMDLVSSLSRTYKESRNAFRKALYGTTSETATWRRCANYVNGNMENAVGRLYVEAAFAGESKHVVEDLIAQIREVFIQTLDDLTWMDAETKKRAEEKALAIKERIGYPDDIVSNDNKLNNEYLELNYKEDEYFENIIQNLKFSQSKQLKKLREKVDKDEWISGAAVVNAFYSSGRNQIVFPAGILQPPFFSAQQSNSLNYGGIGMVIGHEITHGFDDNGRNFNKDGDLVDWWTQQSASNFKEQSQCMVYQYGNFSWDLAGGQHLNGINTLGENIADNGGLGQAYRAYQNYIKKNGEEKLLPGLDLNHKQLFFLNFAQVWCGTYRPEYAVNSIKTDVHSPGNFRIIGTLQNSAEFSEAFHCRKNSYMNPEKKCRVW
Chain of 72 kDa type IV collagenase (Homo sapiens) (P08253 110-660 limits assumed): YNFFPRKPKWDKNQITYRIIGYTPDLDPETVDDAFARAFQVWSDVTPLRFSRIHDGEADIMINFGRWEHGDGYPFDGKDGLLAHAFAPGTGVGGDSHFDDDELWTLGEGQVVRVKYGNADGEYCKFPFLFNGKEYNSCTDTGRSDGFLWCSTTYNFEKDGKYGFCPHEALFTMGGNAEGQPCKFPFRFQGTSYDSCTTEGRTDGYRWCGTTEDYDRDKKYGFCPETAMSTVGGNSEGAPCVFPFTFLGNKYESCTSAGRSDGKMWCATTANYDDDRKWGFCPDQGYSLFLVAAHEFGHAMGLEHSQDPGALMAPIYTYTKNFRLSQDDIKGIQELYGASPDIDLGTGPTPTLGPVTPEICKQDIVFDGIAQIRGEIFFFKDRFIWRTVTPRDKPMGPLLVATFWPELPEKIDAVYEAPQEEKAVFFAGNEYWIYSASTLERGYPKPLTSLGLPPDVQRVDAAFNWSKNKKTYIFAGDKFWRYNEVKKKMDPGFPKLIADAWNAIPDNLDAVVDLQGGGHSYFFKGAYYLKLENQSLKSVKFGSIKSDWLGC
Chain of Angiotensin-converting enzyme (Homo sapiens) (P12821 whole entry): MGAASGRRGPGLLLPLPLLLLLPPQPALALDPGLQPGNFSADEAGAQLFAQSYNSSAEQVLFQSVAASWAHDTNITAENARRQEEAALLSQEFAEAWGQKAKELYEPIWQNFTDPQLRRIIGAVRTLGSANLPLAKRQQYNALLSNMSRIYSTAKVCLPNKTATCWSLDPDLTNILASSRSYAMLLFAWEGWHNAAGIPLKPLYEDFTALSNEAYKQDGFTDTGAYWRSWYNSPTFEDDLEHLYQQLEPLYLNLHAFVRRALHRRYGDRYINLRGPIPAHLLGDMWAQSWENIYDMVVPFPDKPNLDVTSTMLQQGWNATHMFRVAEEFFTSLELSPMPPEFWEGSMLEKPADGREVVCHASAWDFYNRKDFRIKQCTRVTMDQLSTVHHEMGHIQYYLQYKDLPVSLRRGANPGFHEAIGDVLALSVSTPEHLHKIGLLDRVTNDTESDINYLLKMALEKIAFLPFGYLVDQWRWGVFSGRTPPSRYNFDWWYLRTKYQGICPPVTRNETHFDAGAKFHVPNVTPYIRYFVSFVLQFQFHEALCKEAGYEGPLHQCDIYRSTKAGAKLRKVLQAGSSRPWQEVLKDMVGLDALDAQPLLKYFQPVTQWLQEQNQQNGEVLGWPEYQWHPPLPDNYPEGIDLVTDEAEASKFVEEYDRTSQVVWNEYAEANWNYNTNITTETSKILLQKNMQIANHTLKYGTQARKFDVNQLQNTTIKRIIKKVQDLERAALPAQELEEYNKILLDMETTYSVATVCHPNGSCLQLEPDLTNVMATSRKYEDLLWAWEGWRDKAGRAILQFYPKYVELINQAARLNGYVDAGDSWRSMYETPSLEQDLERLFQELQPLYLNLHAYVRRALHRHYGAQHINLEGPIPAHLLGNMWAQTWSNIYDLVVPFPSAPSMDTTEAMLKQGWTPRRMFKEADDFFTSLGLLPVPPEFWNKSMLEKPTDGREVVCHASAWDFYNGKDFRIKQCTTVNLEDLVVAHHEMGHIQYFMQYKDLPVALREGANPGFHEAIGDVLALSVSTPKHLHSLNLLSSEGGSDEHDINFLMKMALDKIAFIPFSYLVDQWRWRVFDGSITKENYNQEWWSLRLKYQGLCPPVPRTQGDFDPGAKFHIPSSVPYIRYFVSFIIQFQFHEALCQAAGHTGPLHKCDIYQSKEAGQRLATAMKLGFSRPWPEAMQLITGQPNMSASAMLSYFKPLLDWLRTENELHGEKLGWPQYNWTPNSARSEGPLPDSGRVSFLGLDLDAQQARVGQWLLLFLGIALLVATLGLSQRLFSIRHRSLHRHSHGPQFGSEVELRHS

| SMILES | Ki (Insulin-degrading enzyme [2]) | Ki (Insulin-degrading enzyme [3]) | Ki (Insulin-degrading enzyme [4]) | further results |
| --- | --- | --- | --- | --- |
| N=C(N)NCCC[C@H](NC(=O)[C@@H](CC(=O)NO)Cc1ccc2ccccc2c1)C(=O)N[C@@H](Cc1c[nH]c2ccccc12)C(=O)N[C@@H](CCC(=O)O)C(N)=O | 37.9 nM | 21.7 nM | 2.96 nM | inhibition [1]: Active |
| CC[C@@H](C)[C@H]1NC(=O)[C@@H](Cc2ccccc2)NC(=O)[C@@H](Cc2cnc[nH]2)NC(=O)[C@@H](CC(=O)O)NC(=O)CC[C@H](C(=O)N[C@H](Cc2c[nH]c3ccccc23)C(=O)N[C@H](CCCN=C(N)N)C(=O)N[C@H](Cc2ccc3ccccc3c2)C(=O)NO)NC(=O)[C@@H](CCCN=C(N)N)NC1=O | 171 nM | 246 nM | 23.1 nM | – |
| CC(=O)N[C@@H](CCC(=O)NCCNc1cccc2c(S(=O)(=O)O)cccc12)C(=O)N[C@H](Cc1ccc(O)cc1)C(=O)N(C(=O)c1ccccc1)[C@H](Cc1ccccc1)C(=O)N[C@H](Cc1ccc2ccccc2c1)C(=O)NO | 410 nM | 1.4 nM | 43.7 nM | – |
| N=C(N)NCCC[C@@H](NC(=O)[C@@H](Cc1c[nH]c2ccccc12)NC(=O)[C@H](N)CCC(=O)O)C(=O)N[C@H](Cc1ccc2ccccc2c1)C(=O)NO | – | – | – | Ratio Ki(app) (Insulin-degrading enzyme [5]): > 60 |
| NC(N)=NCCC[C@@H](NC(=O)[C@@H](Cc1c[nH]c2ccccc12)NC(=O)[C@H](N)CCC(=O)O)C(=O)N[C@H](Cc1ccc2ccccc2c1)C(=O)NO | 3260 nM | 228 nM | 49.8 nM | – |
| NC(=O)[C@H](CCC(=O)O)NC(=O)[C@H](Cc1c[nH]c2ccccc12)NC(=O)[C@H](CCCN=C(N)N)NC(=O)[C@H](Cc1ccc2ccccc2c1)[C@@H](O)C(=O)NO | 1890 nM | 927 nM | 103 nM | – |
| N=C(N)NCCC[C@H](NC(=O)[C@H](CC(=O)NO)Cc1ccc2ccccc2c1)C(=O)N[C@@H](Cc1c[nH]c2ccccc12)C(=O)N[C@@H](CCC(=O)O)C(N)=O | – | – | 73.3 nM | – |
| NC(=O)[C@H](CCC(=O)O)NC(=O)[C@H](Cc1c[nH]c2ccccc12)NC(=O)[C@H](CCCN=C(N)N)NC(=O)[C@H](Cc1ccc2ccccc2c1)[C@H](O)C(=O)NO | 275 nM | 70.3 nM | 25.9 nM | IC50 (Matrilysin): 1150 nM |
| N=C(N)NCCC[C@H](NC(=O)[C@H](Cc1ccc2ccccc2c1)[C@@H](O)C(=O)NO)C(=O)N[C@@H](Cc1c[nH]c2ccccc12)C(=O)N[C@@H](CCC(=O)O)C(N)=O | – | – | – | inhibition [6]: inactive; inhibition [7]: inactive; inhibition [8]: inactive; inhibition [9]: inactive; inhibition [10]: inactive |

Second part, led by results:

| Ki (Insulin-degrading enzyme [2]) | Ki (Insulin-degrading enzyme [3]) | Ki (Insulin-degrading enzyme [4]) | SMILES | further results |
| --- | --- | --- | --- | --- |
| – | – | 78 nM | CC(=O)N[C@@H](CCC(=O)O)C(=O)N[C@@H](Cc1c[nH]c2ccccc12)C(=O)N[C@@H](CCCN=C(N)N)C(=O)[C@H](CC(=O)NO)Cc1ccc2ccccc2c1 | – |
| – | – | > 33000 nM | N=C(N)NCCCC[C@H](NC(=O)[C@H](Cc1ccc2ccccc2c1)[C@H](O)C(=O)NO)C(N)=O | – |
| – | – | 7020 nM | NC(=O)[C@H](CCCN=C(N)N)NC(=O)[C@H](Cc1ccc2ccccc2c1)[C@@H](O)C(=O)NO | – |
| – | – | > 33000 nM | N=C(N)NCCCC[C@H](NC(=O)[C@H](CC(=O)NO)Cc1ccc2ccccc2c1)C(N)=O | – |
| 1280 nM | 107 nM | 87 nM | C=CCOC(=O)[C@H](CCCN=C(N)N)NC(=O)[C@@H](CC(=O)NO)Cc1ccc2ccccc2c1 | – |
| – | – | 5280 nM | C=CCOC(=O)[C@H](CCCNC(=N)N)NC(=O)[C@H](CC(=O)NO)Cc1ccc2ccccc2c1 | – |
| 833 nM | 365 nM | 85.1 nM | N=C(N)NCCC[C@@H](NC(=O)[C@@H](Cc1ccc(O)cc1)NC(=O)[C@H](N)CCC(=O)O)C(=O)N[C@H](Cc1ccc2ccccc2c1)C(=O)NO | – |
| – | – | > 33000 nM | N=C(N)NCCCC[C@H](NC(=O)[C@@H](CC(=O)NO)Cc1ccc2ccccc2c1)C(N)=O | – |
| – | – | > 33000 nM | NC(=O)[C@H](CCCN=C(N)N)NC(=O)[C@H](CC(=O)NO)Cc1ccc2ccccc2c1 | – |
| – | – | 1150 nM | NC(=O)[C@H](CCCN=C(N)N)NC(=O)[C@@H](CC(=O)NO)Cc1ccc2ccccc2c1 | – |
| – | – | 7750 nM | NC(=O)[C@H](CCCN=C(N)N)NC(=O)[C@H](Cc1ccc2ccccc2c1)[C@H](O)C(=O)NO | – |
